18 compounds from ChEMBL document CHEMBL3112415, “Novel hybrid selenosulfonamides as potent antileishmanial agents” (Eur J Med Chem, 2014) can be followed below.

One data set has as its system THP-1. In words: Cytotoxicity against human THP1 cells after 24 hrs by propidium iodide staining-based flow cytometric analysis. Type of data set: cell-based. The conditions noted are these: THP-1, 24 h. In outline: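 THP-1 cells grown in RPMI-1640 with 10% heat-inactivated FCS, 1 mM HEPES, 2 mM glutamine, 1 mM pyruvate, pH 7.2, 37 °C, 5% CO2; treated in log phase at 4 × 10⁵ cells/mL for 24 h at 37 °C, 5% CO2. Viability by flow cytometry with propidium iodide exclusion; IC50 reported.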

Data set [1] is described as follows: Selectivity index, ratio of IC50 for human THP1 cells to IC50 for axenic amastigote stage of Leishmania infantum. Type of data set: toxicity, cell-based, THP-1. The conditions noted are these: read-out: Ratio IC50. In outline:
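SI computed as THP-1 IC50 (24 h PI-exclusion flow cytometry) divided by IC50 against L. infantum amastigotes.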

Data set [2] concerns Leishmania infantum. In words: Leishmanicidal activity against axenic amastigote stage of Leishmania infantum after 24 hrs by propidium iodide staining-based flow cytometric analysis. The data set is classed as functional, organism-based. The method in brief: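 Axenic amastigotes maintained at pH 5.4, 37 °C in medium with citric acid, sodium bicarbonate, MES, hemin and gentamicin; miltefosine and edelfosine as standards; at least three independent experiments; IC50 values.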

The test system of data set [3] is Leishmania infantum. In words: Leishmanicidal activity against amastigote stage of Leishmania infantum expressing GFP infected in human THP1 cells after 48 hrs by flow cytometric analysis. The data set is classed as functional, organism-based. The conditions noted are these: THP-1, 48 h. In outline:
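THP-1 cells seeded at 120.000 cells/mL, differentiated to macrophages for 24 h with 10 ng/mL PMA in RPMI-1640, then infected with 1.2 × 10⁶ eGFP-expressing amastigotes per well; free parasites removed after 4 h. After 48 h drug treatment, cells washed with PBS, detached with TrypLE, and infection rate read by flow cytometry.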

Turning to `O=S(=O)(Nc1ccc([Se][Se]c2ccc(NS(=O)(=O)c3ccccc3)cc2)cc1)c1ccccc1`, the results for the IC50 in the data set on THP-1 and in the data set with Leishmania infantum [2] were 11.9 µM and 1.64 µM, respectively. Further, in data set [1], the selectivity ratio was 7.3.

Turning to `Cc1ccc(S(=O)(=O)Nc2ccc([Se][Se]c3ccc(NS(=O)(=O)c4ccc(C)cc4)cc3)cc2)cc1`, the IC50 in the data set on THP-1 is above 25 µM; with Leishmania infantum [2] it was 1.4 µM; with Leishmania infantum [3] it was 4.1 µM. Besides, the selectivity ratio in data set [1] is above 18.

`COc1ccc(S(=O)(=O)Nc2ccc([Se][Se]c3ccc(NS(=O)(=O)c4ccc(OC)cc4)cc3)cc2)cc1`: the half-maximal inhibitory concentration (IC50) in the data set on THP-1 came to 18.1 µM; in the data set with Leishmania infantum [2], 1.3 µM. Moreover, the selectivity ratio in data set [1] worked out at 14.

Turning to `N#Cc1ccc(S(=O)(=O)Nc2ccc([Se][Se]c3ccc(NS(=O)(=O)c4ccc(C#N)cc4)cc3)cc2)cc1`, the IC50 with THP-1 was found to be 3.6 µM; with Leishmania infantum [2], 1.76 µM. In addition, in data set [1], the selectivity ratio was determined as 2.

In the case of `O=[N+]([O-])c1ccc(S(=O)(=O)Nc2ccc([Se][Se]c3ccc(NS(=O)(=O)c4ccc([N+](=O)[O-])cc4)cc3)cc2)cc1`, the 50% inhibitory concentration (IC50) in the data set on THP-1 is 17.1 µM; with Leishmania infantum [2], 3.74 µM. Further, in data set [1], the selectivity ratio turned out to be 4.6.

Turning to `O=S(=O)(Nc1ccc([Se][Se]c2ccc(NS(=O)(=O)c3ccc(C(F)(F)F)cc3)cc2)cc1)c1ccc(C(F)(F)F)cc1`, the concentration for half-maximal inhibition (IC50) in the data set on THP-1 amounted to 19.1 µM; in the data set on Leishmania infantum [2], 2.01 µM. In addition, in data set [1], the selectivity ratio amounted to 9.5.

For the compound `O=S(=O)(Nc1ccc([Se][Se]c2ccc(NS(=O)(=O)c3ccc(F)cc3)cc2)cc1)c1ccc(F)cc1`, the results for the IC50 with THP-1, with Leishmania infantum [2] and with Leishmania infantum [3] were above 25 µM, 1.47 µM and 2.8 µM, respectively. Besides, the selectivity ratio in data set [1] is above 17.

For `O=S(=O)(Nc1ccc([Se][Se]c2ccc(NS(=O)(=O)c3ccc(Cl)cc3)cc2)cc1)c1ccc(Cl)cc1`, the IC50 is above 25 µM with THP-1 and 3.63 µM in the data set with Leishmania infantum [2]. Besides, in data set [1], the selectivity ratio was above 7.

Take `O=S(=O)(Nc1ccc([Se][Se]c2ccc(NS(=O)(=O)c3ccc(Br)cc3)cc2)cc1)c1ccc(Br)cc1`: the figures for the IC50 with THP-1 and with Leishmania infantum [2] were 5.2 µM and 2.8 µM, respectively. In data set [1], the selectivity ratio was 2.

Take `O=S(=O)(Nc1ccc([Se][Se]c2ccc(NS(=O)(=O)c3ccccc3F)cc2)cc1)c1ccccc1F`: the concentration for half-maximal inhibition (IC50) was determined as 17.8 µM in the data set on THP-1 and 1.66 µM in the data set on Leishmania infantum [2]. The selectivity ratio in data set [1] came to 10.7.

Regarding `O=S(=O)(Nc1ccc([Se][Se]c2ccc(NS(=O)(=O)c3ccccc3Cl)cc2)cc1)c1ccccc1Cl`, the values for the half-maximal inhibitory concentration (IC50) in the data set with THP-1 and with Leishmania infantum [2] were 17.4 µM and 1.17 µM, respectively. For the same compound, the selectivity ratio in data set [1] stood at 15.

Regarding `O=S(=O)(Nc1ccc([Se][Se]c2ccc(NS(=O)(=O)c3ccc(-c4ccccc4)cc3)cc2)cc1)c1ccc(-c2ccccc2)cc1`, the IC50 in the data set with THP-1 was above 25 µM; in the data set on Leishmania infantum [2] it was 13.8 µM. In addition, the selectivity ratio in data set [1] was above 2.

`O=S(=O)(Nc1ccc([Se][Se]c2ccc(NS(=O)(=O)c3ccc4ccccc4c3)cc2)cc1)c1ccc2ccccc2c1`: the figures for the half-inhibitory concentration (IC50) with THP-1 and in the data set with Leishmania infantum [2] were above 25 µM and 5.65 µM, respectively. Besides, in data set [1], the selectivity ratio was above 4.4.

As to `O=S(=O)(Nc1ccc([Se][Se]c2ccc(NS(=O)(=O)c3cccc4cccnc34)cc2)cc1)c1cccc2cccnc12`, the 50% inhibitory concentration (IC50) in the data set on THP-1 is above 25 µM; with Leishmania infantum [2] it was 0.83 µM; in the data set on Leishmania infantum [3] it was 6.2 µM. In data set [1], the selectivity ratio was above 30.

With `O=S(=O)(Nc1ccc([Se][Se]c2ccc(NS(=O)(=O)c3cccs3)cc2)cc1)c1cccs1`, the half-maximal inhibitory concentration (IC50) in the data set on THP-1 came out at 8.6 µM; with Leishmania infantum [2] it was 1.54 µM. Moreover, the selectivity ratio in data set [1] came out at 5.6.

As for `Cn1ccnc1S(=O)(=O)Nc1ccc([Se][Se]c2ccc(NS(=O)(=O)c3nccn3C)cc2)cc1`, the results for the half-maximal inhibitory concentration (IC50) in the data set on THP-1 and in the data set with Leishmania infantum [2] were 4.4 µM and 1.05 µM, respectively. Further, the selectivity ratio in data set [1] was found to be 4.

Turning to `CCCCCCCCCCCCCCCCCCOCC(COP(=O)([O-])OCC[N+](C)(C)C)OC` (stereo not given) [EDELFOSINE], the figures for the IC50 in the data set on THP-1 and in the data set with Leishmania infantum [3] were 4.9 µM and 3.1 µM, respectively. For the same compound, the selectivity ratio in data set [1] amounted to 6.

As to `CCCCCCCCCCCCCCCCOP(=O)([O-])OCC[N+](C)(C)C` [MILTEFOSINE], the selectivity ratio in data set [1] is 7.
